Here are results for ten compounds from ChEMBL document CHEMBL1165965, “Synthesis and structure-activity relationships of 1,2,3,4-tetrahydropyrido[2,3-b]pyrazines as potent and selective inhibitors of the anaplastic lymphoma kinase” (Bioorg Med Chem, 2010).

Experiment [1] has as its target Receptor tyrosine-protein kinase erbB-4 (Homo sapiens) (UniProt Q15303). Description: Inhibition of ERBB4 at 1 uM. In outline: (§1)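 Single-concentration screen using Ambit Bioscience KINOMEscan technology across a panel of 250–400 kinases. Per-kinase inhibition from this screen was summarized as S(90), the fraction of kinases inhibited by more than 90%.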
The target of experiment [2] is Cyclin-dependent kinase 2 (Homo sapiens) (UniProt P24941). Kind of experiment: Inhibition of CDK2 at 1 uM. The procedure, abridged:
(§2)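 Ambit KINOMEscan screen at a single concentration across a 250–400 kinase panel, recorded as percent inhibition. Selectivity was expressed as S(90), the fraction of kinases inhibited >90%.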

Experiment [3] addresses Cyclin-dependent kinase 5 (Homo sapiens) (UniProt Q00535). Kind of experiment: Inhibition of CDK5 at 1 uM. The procedure, abridged: as §2
Experiment [4] addresses T1, Activin receptor type-1B (Homo sapiens) (UniProt P36896).
T1 sequence (whole entry): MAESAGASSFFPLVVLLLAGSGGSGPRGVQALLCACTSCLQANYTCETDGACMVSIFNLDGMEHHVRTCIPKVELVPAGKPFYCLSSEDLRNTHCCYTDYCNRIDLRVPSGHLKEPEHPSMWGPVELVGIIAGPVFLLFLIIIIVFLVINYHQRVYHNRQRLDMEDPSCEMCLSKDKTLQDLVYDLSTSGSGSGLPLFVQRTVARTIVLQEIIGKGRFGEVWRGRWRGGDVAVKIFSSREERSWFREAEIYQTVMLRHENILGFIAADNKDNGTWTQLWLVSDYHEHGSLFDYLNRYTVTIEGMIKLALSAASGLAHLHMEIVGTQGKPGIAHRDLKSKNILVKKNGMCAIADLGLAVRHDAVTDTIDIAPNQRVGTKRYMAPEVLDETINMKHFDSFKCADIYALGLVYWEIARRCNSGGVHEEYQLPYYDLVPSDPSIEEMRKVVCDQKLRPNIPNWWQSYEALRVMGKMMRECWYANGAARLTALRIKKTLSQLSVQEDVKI
Kind of experiment: Inhibition of ACVR1B at 1 uM. The procedure, abridged: as §2

Experiment [5] has as its target Focal adhesion kinase 1 (Homo sapiens) (UniProt Q05397). Kind of experiment: Inhibition of FAK at 1 uM. The procedure, abridged: as §1
Experiment [6] deals with RAC-beta serine/threonine-protein kinase (Homo sapiens) (UniProt P31751). Kind of experiment: Inhibition of AKT2 at 1 uM. In outline: as §2
The target in experiment [7] is T2, Cyclin-dependent kinase-like 5 (Homo sapiens) (UniProt O76039).
T2 sequence (whole entry): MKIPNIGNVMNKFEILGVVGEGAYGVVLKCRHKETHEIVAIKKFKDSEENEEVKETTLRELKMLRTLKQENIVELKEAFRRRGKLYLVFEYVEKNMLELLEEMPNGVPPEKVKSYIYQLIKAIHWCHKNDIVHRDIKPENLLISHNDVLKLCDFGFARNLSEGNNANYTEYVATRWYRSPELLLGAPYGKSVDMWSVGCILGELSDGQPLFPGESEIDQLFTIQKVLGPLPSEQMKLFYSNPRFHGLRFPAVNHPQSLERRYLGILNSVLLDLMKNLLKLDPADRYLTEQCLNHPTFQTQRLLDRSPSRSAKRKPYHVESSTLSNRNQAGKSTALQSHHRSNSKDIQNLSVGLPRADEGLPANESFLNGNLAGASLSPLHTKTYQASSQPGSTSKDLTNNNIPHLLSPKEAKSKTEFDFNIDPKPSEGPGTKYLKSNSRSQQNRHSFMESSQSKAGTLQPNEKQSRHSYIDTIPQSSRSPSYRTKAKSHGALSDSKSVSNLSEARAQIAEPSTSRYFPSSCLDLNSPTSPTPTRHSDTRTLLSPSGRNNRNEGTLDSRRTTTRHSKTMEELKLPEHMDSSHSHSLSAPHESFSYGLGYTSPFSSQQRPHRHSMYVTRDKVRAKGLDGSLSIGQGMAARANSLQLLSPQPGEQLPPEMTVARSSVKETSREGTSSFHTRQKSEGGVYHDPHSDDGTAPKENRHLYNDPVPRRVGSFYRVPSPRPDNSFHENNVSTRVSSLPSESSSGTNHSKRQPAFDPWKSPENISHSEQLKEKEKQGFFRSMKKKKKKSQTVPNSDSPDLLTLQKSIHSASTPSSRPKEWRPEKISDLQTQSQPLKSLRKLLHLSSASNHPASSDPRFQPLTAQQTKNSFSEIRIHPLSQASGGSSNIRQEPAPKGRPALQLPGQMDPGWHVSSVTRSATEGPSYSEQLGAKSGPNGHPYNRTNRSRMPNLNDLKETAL
Description: Inhibition of CDKL5 at 1 uM.

Experiment [8] deals with Phosphatidylinositol 4,5-bisphosphate 3-kinase catalytic subunit alpha isoform (Homo sapiens), P42336 [C420R]. Kind of experiment: Inhibition of PIK3CA C420R mutant at 1 uM.
For experiment [9], the target named is T3, Serine/threonine-protein kinase ULK1 (Homo sapiens) (UniProt O75385).
T3 sequence (whole entry): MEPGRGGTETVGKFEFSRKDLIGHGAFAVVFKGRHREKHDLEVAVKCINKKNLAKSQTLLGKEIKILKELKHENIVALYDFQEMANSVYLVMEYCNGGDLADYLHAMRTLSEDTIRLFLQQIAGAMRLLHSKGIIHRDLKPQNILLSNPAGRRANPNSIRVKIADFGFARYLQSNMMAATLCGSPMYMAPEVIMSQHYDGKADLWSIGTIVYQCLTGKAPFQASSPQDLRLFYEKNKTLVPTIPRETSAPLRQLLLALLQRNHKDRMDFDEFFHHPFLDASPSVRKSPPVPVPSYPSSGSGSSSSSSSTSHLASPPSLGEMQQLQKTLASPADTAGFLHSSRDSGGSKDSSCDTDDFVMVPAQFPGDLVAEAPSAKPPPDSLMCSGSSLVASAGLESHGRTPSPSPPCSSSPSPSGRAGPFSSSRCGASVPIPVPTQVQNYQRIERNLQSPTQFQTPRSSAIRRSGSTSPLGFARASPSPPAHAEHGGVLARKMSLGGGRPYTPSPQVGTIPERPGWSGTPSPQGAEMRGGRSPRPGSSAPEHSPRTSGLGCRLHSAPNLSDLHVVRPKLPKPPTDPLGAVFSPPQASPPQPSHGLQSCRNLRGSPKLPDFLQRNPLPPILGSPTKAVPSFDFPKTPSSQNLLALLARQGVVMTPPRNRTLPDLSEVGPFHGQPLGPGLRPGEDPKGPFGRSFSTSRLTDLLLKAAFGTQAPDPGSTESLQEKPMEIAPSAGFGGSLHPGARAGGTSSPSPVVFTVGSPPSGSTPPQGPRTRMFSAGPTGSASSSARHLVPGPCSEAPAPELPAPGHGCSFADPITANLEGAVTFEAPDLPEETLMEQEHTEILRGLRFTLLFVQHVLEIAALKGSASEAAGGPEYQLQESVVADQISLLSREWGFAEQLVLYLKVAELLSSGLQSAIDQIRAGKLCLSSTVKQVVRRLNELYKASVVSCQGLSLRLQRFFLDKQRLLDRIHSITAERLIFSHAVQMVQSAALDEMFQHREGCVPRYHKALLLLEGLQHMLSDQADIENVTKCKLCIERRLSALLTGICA
Description: Inhibition of ULK1 at 1 uM.

In experiment [10] the target is Serine/threonine-protein kinase 35 (Homo sapiens) (UniProt Q8TDR2). Kind of experiment: Inhibition of STK35 at 1 uM.
Chain of Serine/threonine-protein kinase 35 (Homo sapiens) (Q8TDR2 whole entry): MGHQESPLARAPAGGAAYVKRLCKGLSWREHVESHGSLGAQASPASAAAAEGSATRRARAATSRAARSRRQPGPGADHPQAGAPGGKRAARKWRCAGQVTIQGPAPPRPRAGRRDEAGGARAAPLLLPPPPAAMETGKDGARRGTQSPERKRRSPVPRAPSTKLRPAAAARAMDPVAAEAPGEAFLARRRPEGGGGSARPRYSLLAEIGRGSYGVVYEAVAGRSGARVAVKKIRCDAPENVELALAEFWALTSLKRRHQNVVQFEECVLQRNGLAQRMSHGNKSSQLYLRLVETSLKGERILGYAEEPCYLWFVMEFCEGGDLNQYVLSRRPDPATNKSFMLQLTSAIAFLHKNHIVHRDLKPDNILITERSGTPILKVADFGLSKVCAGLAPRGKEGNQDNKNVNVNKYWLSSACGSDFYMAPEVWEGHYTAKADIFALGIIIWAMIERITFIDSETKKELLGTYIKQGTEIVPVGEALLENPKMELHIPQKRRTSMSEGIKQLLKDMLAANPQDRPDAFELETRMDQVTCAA

Chain of Receptor tyrosine-protein kinase erbB-4 (Homo sapiens) (Q15303 whole entry): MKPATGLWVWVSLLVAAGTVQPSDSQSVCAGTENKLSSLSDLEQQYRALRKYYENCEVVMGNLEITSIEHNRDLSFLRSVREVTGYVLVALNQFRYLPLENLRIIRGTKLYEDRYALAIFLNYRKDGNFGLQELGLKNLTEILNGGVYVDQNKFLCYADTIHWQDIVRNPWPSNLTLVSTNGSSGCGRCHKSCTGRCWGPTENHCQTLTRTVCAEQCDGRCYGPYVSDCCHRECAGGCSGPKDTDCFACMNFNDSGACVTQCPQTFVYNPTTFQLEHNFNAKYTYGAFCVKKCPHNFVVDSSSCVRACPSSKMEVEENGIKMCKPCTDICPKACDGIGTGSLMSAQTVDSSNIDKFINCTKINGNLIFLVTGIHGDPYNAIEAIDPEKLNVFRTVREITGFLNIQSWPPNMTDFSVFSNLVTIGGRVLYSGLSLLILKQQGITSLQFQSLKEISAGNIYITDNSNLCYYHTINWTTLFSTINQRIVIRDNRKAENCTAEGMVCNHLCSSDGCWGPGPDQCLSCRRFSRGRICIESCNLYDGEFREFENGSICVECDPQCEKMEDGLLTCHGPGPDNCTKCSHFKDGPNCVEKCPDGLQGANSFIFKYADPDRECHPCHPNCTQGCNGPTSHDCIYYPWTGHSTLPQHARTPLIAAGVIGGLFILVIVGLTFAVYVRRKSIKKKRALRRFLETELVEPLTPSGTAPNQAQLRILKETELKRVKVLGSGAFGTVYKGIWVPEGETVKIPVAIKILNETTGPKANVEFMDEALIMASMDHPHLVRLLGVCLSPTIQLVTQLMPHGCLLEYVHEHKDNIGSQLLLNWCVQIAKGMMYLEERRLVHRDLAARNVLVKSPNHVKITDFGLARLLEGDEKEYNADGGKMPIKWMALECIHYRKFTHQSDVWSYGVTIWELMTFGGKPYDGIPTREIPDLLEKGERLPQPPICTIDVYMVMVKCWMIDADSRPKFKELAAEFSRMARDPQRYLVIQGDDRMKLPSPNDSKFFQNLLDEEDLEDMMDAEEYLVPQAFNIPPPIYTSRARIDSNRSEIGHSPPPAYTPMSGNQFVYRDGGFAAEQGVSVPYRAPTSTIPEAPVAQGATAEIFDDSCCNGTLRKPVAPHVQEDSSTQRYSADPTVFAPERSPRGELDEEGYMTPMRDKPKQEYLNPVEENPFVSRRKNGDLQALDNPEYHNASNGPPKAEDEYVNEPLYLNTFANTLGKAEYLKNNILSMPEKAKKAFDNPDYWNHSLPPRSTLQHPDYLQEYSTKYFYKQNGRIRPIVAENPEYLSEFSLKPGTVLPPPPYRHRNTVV
Chain of Cyclin-dependent kinase 5 (Homo sapiens) (Q00535 whole entry, looked up): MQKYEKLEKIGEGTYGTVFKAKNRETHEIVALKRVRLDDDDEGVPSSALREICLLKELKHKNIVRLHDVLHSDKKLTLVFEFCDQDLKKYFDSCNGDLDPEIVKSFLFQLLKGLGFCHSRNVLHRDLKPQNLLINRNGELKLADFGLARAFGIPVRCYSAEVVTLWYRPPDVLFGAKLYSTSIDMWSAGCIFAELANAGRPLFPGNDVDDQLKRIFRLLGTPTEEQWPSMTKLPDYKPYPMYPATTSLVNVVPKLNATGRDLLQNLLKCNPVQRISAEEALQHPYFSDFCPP
Chain of RAC-beta serine/threonine-protein kinase (Homo sapiens) (P31751 whole entry): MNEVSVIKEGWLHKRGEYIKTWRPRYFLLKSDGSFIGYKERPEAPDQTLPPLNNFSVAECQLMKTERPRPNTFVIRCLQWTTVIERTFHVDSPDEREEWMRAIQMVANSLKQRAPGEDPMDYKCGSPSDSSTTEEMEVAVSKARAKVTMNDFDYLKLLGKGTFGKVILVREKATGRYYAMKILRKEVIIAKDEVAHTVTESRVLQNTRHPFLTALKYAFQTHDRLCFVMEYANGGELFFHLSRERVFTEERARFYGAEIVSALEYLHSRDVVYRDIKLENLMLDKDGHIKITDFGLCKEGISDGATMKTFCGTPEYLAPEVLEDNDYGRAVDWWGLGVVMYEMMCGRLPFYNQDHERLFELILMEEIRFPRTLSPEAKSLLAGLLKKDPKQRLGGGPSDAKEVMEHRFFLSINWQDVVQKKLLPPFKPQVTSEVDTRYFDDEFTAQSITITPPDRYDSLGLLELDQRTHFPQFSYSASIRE
Chain of Focal adhesion kinase 1 (Homo sapiens) (Q05397 2-1052 limits assumed): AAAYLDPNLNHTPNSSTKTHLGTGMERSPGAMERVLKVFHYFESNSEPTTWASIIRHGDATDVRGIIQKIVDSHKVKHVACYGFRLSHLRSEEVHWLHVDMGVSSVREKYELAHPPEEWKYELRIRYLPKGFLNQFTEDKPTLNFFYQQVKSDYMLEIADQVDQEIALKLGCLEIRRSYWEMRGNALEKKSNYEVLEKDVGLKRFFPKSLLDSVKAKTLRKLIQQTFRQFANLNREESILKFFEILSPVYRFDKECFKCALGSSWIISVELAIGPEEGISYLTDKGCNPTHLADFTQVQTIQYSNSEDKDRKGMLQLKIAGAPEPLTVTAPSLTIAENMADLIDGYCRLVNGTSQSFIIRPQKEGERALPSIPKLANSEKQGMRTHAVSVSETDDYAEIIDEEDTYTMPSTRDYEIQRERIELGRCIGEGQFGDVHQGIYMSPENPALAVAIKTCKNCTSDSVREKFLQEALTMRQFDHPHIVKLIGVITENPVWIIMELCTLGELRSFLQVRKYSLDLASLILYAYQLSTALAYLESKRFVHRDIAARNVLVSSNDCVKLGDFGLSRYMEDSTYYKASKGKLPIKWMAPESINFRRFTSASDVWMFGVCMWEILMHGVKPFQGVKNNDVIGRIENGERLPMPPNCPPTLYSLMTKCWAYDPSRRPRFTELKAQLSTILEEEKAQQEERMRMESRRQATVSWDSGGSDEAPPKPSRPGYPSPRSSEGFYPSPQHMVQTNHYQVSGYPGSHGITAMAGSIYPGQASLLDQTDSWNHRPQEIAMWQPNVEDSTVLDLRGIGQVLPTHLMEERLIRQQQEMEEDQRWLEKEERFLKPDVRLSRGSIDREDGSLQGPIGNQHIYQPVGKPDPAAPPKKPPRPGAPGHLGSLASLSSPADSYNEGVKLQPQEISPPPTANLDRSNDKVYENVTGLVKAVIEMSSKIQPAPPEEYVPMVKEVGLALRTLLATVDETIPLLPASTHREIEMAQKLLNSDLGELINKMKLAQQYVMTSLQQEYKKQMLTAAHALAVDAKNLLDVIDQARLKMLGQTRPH
Chain of Phosphatidylinositol 4,5-bisphosphate 3-kinase catalytic subunit alpha isoform (Homo sapiens), P42336 [C420R] (P42336 whole entry C420R, canonical isoform): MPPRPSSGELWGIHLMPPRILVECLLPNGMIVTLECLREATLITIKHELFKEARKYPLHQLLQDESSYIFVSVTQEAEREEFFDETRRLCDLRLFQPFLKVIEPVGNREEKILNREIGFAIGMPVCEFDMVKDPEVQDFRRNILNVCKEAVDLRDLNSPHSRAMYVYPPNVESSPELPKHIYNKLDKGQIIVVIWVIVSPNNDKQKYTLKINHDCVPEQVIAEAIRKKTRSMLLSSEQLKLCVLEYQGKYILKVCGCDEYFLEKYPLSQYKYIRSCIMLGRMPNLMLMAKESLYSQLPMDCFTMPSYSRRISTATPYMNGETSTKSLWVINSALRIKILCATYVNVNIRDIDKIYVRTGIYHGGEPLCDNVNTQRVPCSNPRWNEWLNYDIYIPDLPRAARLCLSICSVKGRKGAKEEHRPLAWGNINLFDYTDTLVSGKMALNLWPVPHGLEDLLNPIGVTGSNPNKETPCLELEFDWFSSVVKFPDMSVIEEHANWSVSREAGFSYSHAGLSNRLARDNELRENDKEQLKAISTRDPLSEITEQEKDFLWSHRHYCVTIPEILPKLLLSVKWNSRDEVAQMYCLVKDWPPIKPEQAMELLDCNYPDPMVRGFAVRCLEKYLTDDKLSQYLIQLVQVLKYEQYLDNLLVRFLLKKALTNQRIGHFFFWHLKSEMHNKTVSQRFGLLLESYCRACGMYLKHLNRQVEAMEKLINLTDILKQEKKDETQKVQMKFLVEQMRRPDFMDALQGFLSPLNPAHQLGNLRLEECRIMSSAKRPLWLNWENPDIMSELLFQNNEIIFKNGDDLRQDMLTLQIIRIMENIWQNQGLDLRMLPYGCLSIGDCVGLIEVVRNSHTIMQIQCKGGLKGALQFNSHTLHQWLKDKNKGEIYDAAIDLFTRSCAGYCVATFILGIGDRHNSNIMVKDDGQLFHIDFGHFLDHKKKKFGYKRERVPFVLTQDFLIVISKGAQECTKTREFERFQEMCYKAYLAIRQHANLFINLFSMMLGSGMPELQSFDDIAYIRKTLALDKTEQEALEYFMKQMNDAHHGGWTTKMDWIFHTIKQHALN

For `O=C(c1ccc(-c2cnc3c(c2)N(Cc2cc(Cl)ccc2C(F)(F)F)CCN3)cc1)N1CCCCC1`, the inhibition is less than 50% in [1]; less than 50% in experiment [2]; less than 50% in [3]; less than 50% in experiment [4]; 84.4% in [5]; less than 50% in experiment [6].

Take `CN1CCN(c2ccc(-c3cnc4c(c3)N(Cc3c(F)ccc(F)c3Cl)CCN4)cn2)CC1`: the inhibition in experiment [1], in [2], in experiment [3], in [7], in experiment [8] and in experiment [4] was less than 50% each time. In addition, the inhibition in experiment [9] is less than 50%; in experiment [5], 83%; in [10], less than 50%; in experiment [6] it was less than 50%.

For `COC1CCN(C(=O)c2ccc(-c3cnc4c(c3)N(Cc3cc(Cl)ccc3C(F)(F)F)CCN4)cc2)CC1`, the inhibition was less than 50% in experiment [1]; less than 50% in experiment [2]; less than 50% in experiment [3]; less than 50% in experiment [4]; 94% in experiment [5]; less than 50% in [6].

Turning to `O=C(O)c1ccc(-c2cnc3c(c2)N(Cc2cc(Cl)ccc2C(F)(F)F)CCN3)cc1`, the inhibition in experiment [1], in [2], in [3], in experiment [4] and in experiment [6] was less than 50% throughout.

Regarding `FC(F)(F)c1ccc(Cl)cc1CN1CCNc2ncc(-c3ccnc(N4CCNCC4)c3)cc21`, the inhibition in experiment [1], in [2], in [3], in experiment [7], in experiment [8] and in [4] was less than 50% in each case. In addition, the inhibition in [9] is less than 50%; in experiment [5], 100%; in [10], less than 50%; in experiment [6], less than 50%.

As for `CN1CCN(c2ccc(-c3cnc4c(c3)N(Cc3cc(Cl)ccc3Cl)CCN4)cn2)CC1`, the inhibition in experiment [1], in experiment [2], in experiment [3], in experiment [7], in experiment [8] and in [4] was less than 50% each time. The inhibition in experiment [9] is less than 50%; in experiment [5] it was 94%; in [10] it was less than 50%; in experiment [6], less than 50%.

In the case of `O=C(c1ccc(-c2cnc3c(c2)N(Cc2cc(Cl)ccc2C(F)(F)F)CCN3)cc1)N1CCC(N2CCCC2)CC1`, the inhibition in experiment [1] was less than 50%; in experiment [2], less than 50%; in experiment [3], less than 50%; in experiment [4], less than 50%; in experiment [5], 98.9%; in experiment [6], less than 50%.

As for `CN1CCN(c2ccc(-c3cnc4c(c3)N(Cc3cc(Cl)ccc3C(F)(F)F)CCN4)cn2)CC1`, the inhibition in [1], in [2], in [3], in experiment [7], in experiment [8] and in experiment [4] was less than 50% in each case. In addition, the inhibition in experiment [9] was less than 50%; in experiment [5], 98%; in experiment [10], less than 50%; in experiment [6], less than 50%.

Consider `CC(=O)N1CCN(c2cc(-c3cnc4c(c3)N(Cc3cc(Cl)ccc3C(F)(F)F)CCN4)ccn2)CC1`, for which the inhibition in [1], in experiment [2], in experiment [3], in [7], in [8] and in [4] was less than 50% in each case. For the same compound, the inhibition is less than 50% in [9], 100% in experiment [5], less than 50% in [10] and less than 50% in [6].

Turning to `CN1CCN(c2ccc(-c3cnc4c(c3)N(Cc3cc(F)ccc3F)CCN4)cn2)CC1`, the inhibition in experiment [1], in experiment [2], in experiment [3], in [7], in [8] and in experiment [4] was less than 50% throughout. Further, the inhibition is less than 50% in [9], 67.2% in experiment [5], less than 50% in [10] and less than 50% in [6].
